Calls of active or inactive are those of the source. The rule behind the calls is not given here.
Assays:
[1] = target: Histone-lysine N-methyltransferase EZH2 (Homo sapiens, UniProt Q15910); type: cell-based, Sf9
[2] = target: T1, Protein cereblon/Histone-lysine N-methyltransferase EZH2 (Homo sapiens) (UniProt Q15910+Q96SW2); assay: PROTAC activity at CRBN E3 ligase/EZH2 in PRC2 complex in human WSUDLCL2 cells assessed as induction of EED degradation incubated for 48 hrs by Western blot analysis; type: cell-based; settings: dose 1-10 µM
[3] = target: T1, Protein cereblon/Histone-lysine N-methyltransferase EZH2 (Homo sapiens); assay: PROTAC activity at CRBN E3 ligase/EZH2 in PRC2 complex in human WSUDLCL2 cells assessed as induction of RbAp48 degradation incubated for 48 hrs by Western blot analysis; type: cell-based; settings: dose 1-10 µM
[4] = target: T1, Protein cereblon/Histone-lysine N-methyltransferase EZH2 (Homo sapiens); assay: PROTAC activity at CRBN E3 ligase/EZH2 in PRC2 complex in human WSUDLCL2 cells assessed as induction of EZH2 degradation at 10 uM incubated for 48 hrs by Western blot analysis; type: cell-based
[5] = target: T1, Protein cereblon/Histone-lysine N-methyltransferase EZH2 (Homo sapiens); assay: PROTAC activity at CRBN E3 ligase/EZH2 in PRC2 complex in human WSUDLCL2 cells assessed as induction of SUZ12 degradation at 10 uM incubated for 48 hrs by Western blot analysis; type: cell-based
[6] = target: T1, Protein cereblon/Histone-lysine N-methyltransferase EZH2 (Homo sapiens); assay: PROTAC activity at CRBN E3 ligase/EZH2 in PRC2 complex in human WSUDLCL2 cells assessed as induction of EZH2 degradation by measuring reduction in EZH2 protein level at 1 uM measured after 48 to 72 hrs by Western blot analysis; type: cell-based; settings: time 48-72 hrs
WSUDLCL2 [7] = assay: Effect on Histone H3 methylation in human WSUDLCL2 cells assessed as reduction in H3K27me1 levels at upto 10 uM incubated for 48 hrs by Western blot analysis; type: functional, cell-based; settings: dose microM <=10, time 48.0 hrs
Method in brief: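 Lysates run on SDS-PAGE and transferred to nitrocellulose. Membranes blocked with 5% skim milk for 2 h, primary antibody applied overnight at 4 °C, then secondary antibody and chemiluminescent detection of histone H3 methylation marks.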

[8] = target: T1, Protein cereblon/Histone-lysine N-methyltransferase EZH2 (Homo sapiens); assay: PROTAC activity at CRBN E3 ligase/EZH2 in PRC2 complex in human DU-145 cells assessed as induction of EZH2 degradation by measuring reduction in EZH2 protein level at 1 uM incubated for 48 hrs by Western blot analysis; type: cell-based
Method in brief: (§1)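 Cancer cell lines exposed to 1 μM compound for 48 h. Lysates immunoblotted (SDS-PAGE, nitrocellulose, 5% milk block, primary antibody overnight at 4 °C) for EZH2, SUZ12, EED, RbAp48 and H3K27me3. Bands quantified by densitometry and normalized to GAPDH.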

[9] = target: T1, Protein cereblon/Histone-lysine N-methyltransferase EZH2 (Homo sapiens); assay: PROTAC activity at CRBN E3 ligase/EZH2 in PRC2 complex in human A2780 cells assessed as induction of RbAp48 degradation by measuring reduction in RbAp48 protein level at 1 uM incubated for 48 hrs by Western blot analysis; type: cell-based
Method in brief: as §1

[10] = target: T1, Protein cereblon/Histone-lysine N-methyltransferase EZH2 (Homo sapiens); assay: PROTAC activity at CRBN E3 ligase/EZH2 in PRC2 complex in human WSUDLCL2 cells assessed as downregulation of EED expression at 1 uM pretreated with MG-132 for 4 hrs followed by compound addition and measured after 48 hrs by Western blot analysis; type: cell-based
Method in brief: (§2)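 WSU-DLCL-2 cells pretreated 4 h with the named inhibitor, then compound added and incubated a further 48 h. EZH2, SUZ12, EED and RbAp48 measured by western blot (nitrocellulose transfer, skim-milk block, primary antibody overnight at 4 °C, chemiluminescent detection).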

[11] = target: T1, Protein cereblon/Histone-lysine N-methyltransferase EZH2 (Homo sapiens); assay: PROTAC activity at CRBN E3 ligase/EZH2 in PRC2 complex in human WSUDLCL2 cells assessed as downregulation of RbAp48 expression at 1 uM pretreated with MG-132 for 4 hrs followed by compound addition and measured after 48 hrs by Western blot analysis; type: cell-based
Method in brief: as §2

Pfeiffer [12] = assay: Upregulation of TNFRSF21 mRNA expression in human Pfeiffer cells at 1 uM incubated for 48 hrs by qRT-PCR analysis; type: functional, cell-based
Method in brief: (§3)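 WSU-DLCL-2 or Pfeiffer cells treated 48 h. Trizol RNA extraction, reverse transcription, SYBR qPCR (95 °C 30 s; 40 cycles of 95 °C 6 s, 60 °C 20 s). mRNA normalized to DMSO-treated cells; mean ± SD of three independent experiments, t-test.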

Pfeiffer [13] = assay: Upregulation of TXINP mRNA expression in human Pfeiffer cells at 1 uM incubated for 48 hrs by qRT-PCR analysis; type: functional, cell-based
Method in brief: as §3

A549 [14] = assay: Upregulation of […] mRNA expression in human […] cells at 5 uM incubated for 48 hrs by qRT-PCR analysis; type: functional, cell-based
Method in brief: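 A549 cells treated 48 h. Trizol RNA extraction, reverse transcription, SYBR qPCR (95 °C 30 s; 40 cycles of 95 °C 6 s, 60 °C 20 s). mRNA normalized to DMSO-treated cells; mean ± SD of three independent experiments.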

A549 [15] = assay: Downregulation of ARL6IP mRNA expression in human A549 cells at 10 uM incubated for 48 hrs by qRT-PCR analysis; type: functional, cell-based
Method in brief: (§4)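 Cells treated 48 h. Total RNA extracted with Trizol, reverse-transcribed, and SYBR RT-qPCR run: 95 °C 30 s, then 40 cycles of 95 °C 6 s and 60 °C 20 s. mRNA normalized to the DMSO-treated group. Mean SD of three independent experiments, t-test versus DMSO.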

A549 [16] = assay: Downregulation of TACC3 mRNA expression in human A549 cells at 10 uM incubated for 48 hrs by qRT-PCR analysis; type: functional, cell-based
Method in brief: as §4

MDA-MB-468 [17] = assay: Downregulation of […] mRNA expression in human MDA-MB-468 cells at 10 uM incubated for 48 hrs by qRT-PCR analysis; type: functional, cell-based
Method in brief: as §4

MDA-MB-468 [18] = assay: Downregulation of ARL6IP mRNA expression in human MDA-MB-468 cells at 10 uM incubated for 48 hrs by qRT-PCR analysis; type: functional, cell-based
Method in brief: as §4

WSUDLCL2 [19] = assay: Antiproliferative activity against human WSUDLCL2 cells harboring EZH2-Y641F mutant assessed as inhibition of cell growth incubated for 3 to 7 days by optical microscopic analysis (Rvb= 4.92 uM); type: functional, cell-based
NCI-H1299 = assay: Antiproliferative activity against EZH2-knockdown human NCI-H1299 cells assessed as inhibition of cell growth at 10 uM treated for 9 days by optical microscopic analysis; type: functional, cell-based; settings: time 9.0 day
Method in brief: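 Cells seeded at 5 × 10³ per well, grown 24 h, then exposed to compound at 10 μM for 9 days with medium refreshed. Cells were photographed and counted on days 1, 3, 5, 7 and 9. For lines 1-2, EZH2-targeting or control shRNA was induced in the cells. Mean SD of three independent experiments; t-test against control.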

[20] = target: T1, Protein cereblon/Histone-lysine N-methyltransferase EZH2 (Homo sapiens); assay: PROTAC activity at CRBN E3 ligase/EZH2 in PRC2 complex in human WSUDLCL2 cells assessed as downregulation of EZH2 expression at 1 uM pretreated with EPZ6438 for 4 hrs followed by compound addition and measured after 48 hrs by Western blot analysis; type: cell-based
Method in brief: as §2

[21] = target: T1, Protein cereblon/Histone-lysine N-methyltransferase EZH2 (Homo sapiens); assay: PROTAC activity at CRBN E3 ligase/EZH2 in PRC2 complex in human WSUDLCL2 cells assessed as downregulation of SUZ12 expression at 1 uM pretreated with EPZ6438 for 4 hrs followed by compound addition and measured after 48 hrs by Western blot analysis; type: cell-based
Method in brief: as §2

T1 sequence (Q15910 whole entry, looked up): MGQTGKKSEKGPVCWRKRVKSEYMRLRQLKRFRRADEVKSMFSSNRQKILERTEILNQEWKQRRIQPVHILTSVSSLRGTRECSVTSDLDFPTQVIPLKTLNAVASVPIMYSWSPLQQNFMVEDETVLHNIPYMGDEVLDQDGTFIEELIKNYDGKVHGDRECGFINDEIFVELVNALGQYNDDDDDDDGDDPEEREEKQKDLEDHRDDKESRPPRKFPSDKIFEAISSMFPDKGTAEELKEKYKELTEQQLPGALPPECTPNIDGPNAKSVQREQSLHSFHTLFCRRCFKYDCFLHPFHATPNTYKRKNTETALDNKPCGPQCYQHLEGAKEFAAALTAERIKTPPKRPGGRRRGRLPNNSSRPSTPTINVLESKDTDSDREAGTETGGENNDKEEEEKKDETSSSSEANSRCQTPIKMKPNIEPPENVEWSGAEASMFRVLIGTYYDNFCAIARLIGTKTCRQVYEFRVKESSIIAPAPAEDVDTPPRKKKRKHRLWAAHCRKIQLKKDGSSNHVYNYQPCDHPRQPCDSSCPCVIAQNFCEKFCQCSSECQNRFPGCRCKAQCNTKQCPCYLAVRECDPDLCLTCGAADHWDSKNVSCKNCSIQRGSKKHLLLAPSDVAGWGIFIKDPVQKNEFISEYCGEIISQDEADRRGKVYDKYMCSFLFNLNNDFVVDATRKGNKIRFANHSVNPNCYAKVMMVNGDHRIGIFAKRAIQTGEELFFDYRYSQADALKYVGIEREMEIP
T1 sequence (Q96SW2 whole entry, looked up): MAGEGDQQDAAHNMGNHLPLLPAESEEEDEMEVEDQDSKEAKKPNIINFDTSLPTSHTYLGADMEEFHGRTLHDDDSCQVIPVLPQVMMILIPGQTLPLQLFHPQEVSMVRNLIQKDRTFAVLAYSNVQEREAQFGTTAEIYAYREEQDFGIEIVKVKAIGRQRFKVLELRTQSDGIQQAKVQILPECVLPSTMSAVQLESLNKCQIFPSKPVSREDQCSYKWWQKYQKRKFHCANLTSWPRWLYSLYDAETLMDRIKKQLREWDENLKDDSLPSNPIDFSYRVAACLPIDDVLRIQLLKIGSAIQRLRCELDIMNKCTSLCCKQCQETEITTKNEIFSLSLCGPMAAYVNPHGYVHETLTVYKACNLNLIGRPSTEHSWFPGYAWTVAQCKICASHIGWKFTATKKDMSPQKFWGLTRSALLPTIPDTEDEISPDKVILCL
Chain of Histone-lysine N-methyltransferase EZH2 (Q15910 whole entry): as the sequence (Q15910 whole entry, looked up) above

CCN(c1cc(-c2ccc(CN3CCN(CCCCCCCOc4cccc5c4C(=O)N(C4CCC(=O)NC4=O)C5=O)CC3)cc2)cc(C(=O)NCc2c(C)cc(C)[nH]c2=O)c1C)C1CCOCC1 (configuration not stated)
IC50 [1]: 2.7 nM | Activity [2]: Dose-Dependent Effect | Activity [3]: Dose-Dependent Effect | Activity [4]: inactive | Activity [5]: inactive | Activity [6]: Active | Activity (WSUDLCL2 [7]): inactive | Activity [8]: Active | Activity [9]: Active | Activity [10]: inactive | Activity [11]: inactive | Activity (Pfeiffer [12]): Active | Activity (Pfeiffer [13]): inactive | Activity (A549 [14]): Active | Activity (A549 [15]): Active | Activity (A549 [16]): Active | Activity (MDA-MB-468 [17]): Active | Activity (MDA-MB-468 [18]): Active | IC50 (WSUDLCL2 [19]): 3690 nM | Activity (NCI-H1299): Active | Activity [20]: inactive | Activity [21]: inactive

Reference: ChEMBL document CHEMBL5038571, “Design and Synthesis of EZH2-Based PROTACs to Degrade the PRC2 Complex for Targeting the Noncatalytic Activity of EZH2” (J Med Chem, 2021)
